{"data": "Results gathered from unrelated publications", "target": "Dual specificity tyrosine-phosphorylation-regulated kinase 4 (DYRK4, Homo sapiens, UniProt Q9NR20)", "One construct used (Q9NR20 1-520)": "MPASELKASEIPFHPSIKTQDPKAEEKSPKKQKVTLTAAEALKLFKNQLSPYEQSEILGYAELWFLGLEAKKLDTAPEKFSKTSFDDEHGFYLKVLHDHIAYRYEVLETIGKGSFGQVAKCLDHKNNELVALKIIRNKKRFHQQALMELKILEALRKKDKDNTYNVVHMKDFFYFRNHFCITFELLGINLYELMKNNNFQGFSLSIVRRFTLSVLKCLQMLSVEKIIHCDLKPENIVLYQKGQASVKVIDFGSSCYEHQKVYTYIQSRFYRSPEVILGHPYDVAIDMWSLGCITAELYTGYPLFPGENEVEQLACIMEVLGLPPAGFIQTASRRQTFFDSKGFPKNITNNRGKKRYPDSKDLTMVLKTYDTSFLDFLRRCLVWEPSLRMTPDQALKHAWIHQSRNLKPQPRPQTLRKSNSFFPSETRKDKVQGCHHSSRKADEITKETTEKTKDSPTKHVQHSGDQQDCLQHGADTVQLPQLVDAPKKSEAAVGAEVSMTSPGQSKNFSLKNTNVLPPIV", "note": "Protocols differ between the studies behind these lines."}
{"Compound": "COc1cc2ncnc(Nc3ccc(Oc4ccccc4)c(C)c3C)c2cc1OC", "assay": "enzyme activity, inhibitor", "setting": "1 µM", "quantity": "inhibition", "value": "-1%"}
{"Compound": "O=C1NC(=O)c2cc(Nc3ccc(F)cc3)c(Nc3ccc(F)cc3)cc21", "assay": "cell-free assay", "setting": "0.5 µM", "quantity": "remaining signal", "value": "98.6%"}
{"Compound": "CC(C)(O)[C@H]1CC[C@H](Nc2ccc3ncc(-c4cccc(C(F)(F)F)c4)n3n2)CC1", "assay": "enzyme activity, inhibitor", "setting": "1 µM", "quantity": "remaining activity", "value": "97.3%"}
{"Compound": "Cn1cnc(Br)c1C1=CN(c2ncnc3[nH]cnc23)CCS1", "assay": "enzyme activity, inhibitor, radiometric", "setting": "50 nM", "quantity": "inhibition", "value": "14.9%"}
{"Compound": "O=C(Nc1cnn(-c2csc(C(=O)NC3COC3)c2)c1)Nc1c(F)cccc1Cl", "assay": "enzyme activity, inhibitor", "setting": "5 µM", "quantity": "remaining activity", "value": "96.2%"}
{"Compound": "Cn1cc(-c2cccc(N3CCc4c(sc5c4CC(C)(C)C5)C3=O)c2CO)cc(Nc2ccncn2)c1=O", "assay": "enzyme activity, inhibitor", "setting": "1 µM", "quantity": "inhibition", "value": "2%"}
{"Compound": "CC(C)(C)c1nc(-c2cccc(NS(=O)(=O)c3c(F)cccc3F)c2F)c(-c2ccnc(N)n2)s1", "assay": "enzyme activity, inhibitor, radiometric", "setting": "1 µM", "quantity": "remaining activity", "value": "38%"}
{"Compound": "COc1cc2ncnc(Nc3ccc(Oc4ccccc4)cc3C)c2cc1OC", "assay": "enzyme activity, inhibitor", "setting": "1 µM", "quantity": "inhibition", "value": "0%"}
{"Compound": "CCCS(=O)(=O)Nc1ccc(F)c(C(=O)c2c[nH]c3ncc(-c4ccc(Cl)cc4)cc23)c1F", "assay": "enzyme activity, inhibitor", "setting": "1 µM", "quantity": "inhibition", "value": "< 10%"}
{"Compound": "COc1cc(-c2cc(-c3ccc(N4CCNCC4)cc3)cnc2C)cc(OC)c1OC", "assay": "enzyme activity, inhibitor", "setting": "0.1 µM", "quantity": "inhibition", "value": "2%"}
{"Compound": "Cn1cc(-c2cc(F)cc(N3CCn4c(cc5c4CCCC5)C3=O)c2CO)cc(Nc2ccc(N3CCN(C4COC4)CC3)cn2)c1=O", "assay": "enzyme activity, inhibitor", "setting": "0.1 µM", "quantity": "inhibition", "value": "5%"}
{"Compound": "O=C(Nc1cnn(-c2csc(C(=O)NC3COC3)c2)c1)Nc1ccccc1Cl", "assay": "enzyme activity, inhibitor", "setting": "5 µM", "quantity": "remaining activity", "value": "94.6%"}
{"Compound": "CC(C)(C)c1nc2c(s1)c1nc(N)ncc1c1ccc(NS(=O)(=O)c3c(F)cccc3F)c(F)c12", "assay": "enzyme activity, inhibitor, radiometric", "setting": "1 µM", "quantity": "remaining activity", "value": "92%"}
{"Compound": "O=C1Nc2ccc(Cl)cc2C1=Cc1cc(Cl)c(O)c(Cl)c1", "assay": "cell-free assay", "setting": "0.5 µM", "quantity": "remaining signal", "value": "95.7%"}
